A selection: hits, their analogues and other compounds. The true share with any hit is near 1.8%.
NPY-Y2 PAM-ag: potentiators or agonists of human neuropeptide Y receptor Y2. cells expressing NPY-Y2, potentiator/agonist read-out. activation, % at 3.6 µM. 220,000 tested, 0.45% active; in the data active = activation above about 27%;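 also: cells stimulated with NPY near EC25 plus isoproterenol at EC100; 0% = vehicle plus submaximal agonist and 100% = vehicle plus saturating agonist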
Target sequence (P49146 whole entry, looked up): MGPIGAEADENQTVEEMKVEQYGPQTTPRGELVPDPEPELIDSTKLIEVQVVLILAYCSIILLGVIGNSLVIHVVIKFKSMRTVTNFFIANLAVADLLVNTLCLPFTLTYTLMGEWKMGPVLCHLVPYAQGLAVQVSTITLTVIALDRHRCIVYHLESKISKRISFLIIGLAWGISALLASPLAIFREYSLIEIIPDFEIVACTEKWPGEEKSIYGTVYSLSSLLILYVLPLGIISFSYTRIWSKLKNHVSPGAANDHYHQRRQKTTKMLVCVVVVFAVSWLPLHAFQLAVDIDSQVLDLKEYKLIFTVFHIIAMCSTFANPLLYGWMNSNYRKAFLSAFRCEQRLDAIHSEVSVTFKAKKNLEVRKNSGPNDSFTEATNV
NPY Y2 blocker: antagonists of human neuropeptide Y receptor Y2. NPY-Y2 expressing cells, antagonist mode. inhibition, % at 2.7 µM. 140,000 tested, 0.99% active. AID 793; in the data active = inhibition above about 17%;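 also: 0% = vehicle with agonist challenge and 100% = reference antagonist with challenge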
NPY Y1 blocker: NPY-Y1 (human) receptor antagonism | HEK293-CNG Y1 cells, membrane potential fluorescence; NPY at EC95, then isoproterenol | inhibition, % at 3.6 µM | 200,000 tested, 1% active;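 active = inhibition above the campaign mean inhibition of all tested compounds plus 3 SD, cut at about 20% in these data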;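 also: 0% = DMSO wells given NPY plus isoproterenol and 100% = isoproterenol alone without NPY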
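Benchmarks – high control isoproterenol alone, low control NPY with isoproterenol · Material – HEK293 Y1/CNG channel cell line · Times – dye 3 h, compound 60 min room temperature, stimulation 45 min · Probe or stimulus – NPY (25 nM), isoproterenol (1 µM), Ro 20-1724 (25 µM) · Evaluation – % inhibition of NPY effect · Signal – fluorescence, membrane potential probe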
NPY1 pot ag: human NPY-Y1 potentiation or agonism, primary screen; AID 1304; activation, % at 3.6 µM; 220,000 tested, 0.37% active; P25929; NPY-Y1 expressing cells, potentiator/agonist activation; in the data active = activation above about 33%, passing the limit was not always enough;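 also: cells stimulated with NPY at EC10 then isoproterenol at EC100; 0% = low agonist plus stimulus and 100% = saturating agonist plus stimulus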
Numbers without * were called inactive; · = no result shown.

SMILES	NPY-Y2 PAM-ag	NPY Y2 blocker	NPY Y1 blocker	NPY1 pot ag
Cc1cc(Cl)n2c(nc3cc(F)c(F)cc32)c1C#N	-1.8	·	21.5*	-25.7
C=CCN=c1scc(-c2ccc3c(c2)NC(=O)CO3)n1/N=C(\C)c1ccccn1	34.3*	·	-6.3	15.6
COc1ccc(NS(=O)(=O)c2cc(C)ccc2NC(=O)c2cc(C)oc2C)cc1	-22.1	35.6*	23.3*	-32.8
CC(C)OP(=O)(OC(C)C)/C(C=O)=N\Nc1ccc([N+](=O)[O-])cc1	53.3*	·	·	50.7*
COc1ccc(C(C(=O)NC2CCCC2)N(Cc2ccccc2)C(=O)c2nsc(Cl)c2Cl)cc1 (stereo unspecified)	-44.7	27.6*	36.1*	-45.7
COC(=O)CNC(=O)c1c(C)cc(=O)oc1C	7.7	1.2	-1.6	-1.0
COC(=O)CSc1nc(N)c2c3c(sc2n1)C(c1ccccc1)SC(c1ccccc1)C3 (stereo unspecified)	55.7*	-0.2	-13.4	80.9*
Cc1ccc(OCC(O)CN2CCN(CC(O)COC(C)C)CC2)c(C(C)(C)C)c1 (stereo unspecified)	93.0*	4.8	-14.9	95.6*
Cc1cc(NC(=O)c2cc(-c3ccc(C)s3)nc3ccccc23)no1	-28.1	6.0	4.4	-17.7
CCCCC[C@H](O)/C=C/[C@@H]1[C@@H](C/C=C\CCCC(=O)O)[C@@H](O)C[C@H]1O	-22.6	2.1	11.4	-73.2
Cc1cc(Oc2ccccc2F)nc(NCc2ccccc2)n1	-38.5	24.4*	25.7*	-8.2
O=C(Nc1nnc(COc2ccc(F)cc2)s1)c1ccco1	-4.9	·	·	-2.0
CCc1nc(N2CCCC(C)C2)c2oc3ccccc3c2n1 (stereo unspecified)	-22.7	29.2*	37.5*	-25.1
N#Cc1c(NCCN)nc(-c2ccco2)c2c1CCCC2	-59.4	22.4*	44.1*	-107.6
CCOC(=O)c1c(C)n(C)c2ccc(O)c(CN(CC)CC)c12	60.2*	14.8	-5.4	69.7*
CCOc1ccc(N=C2C(=O)N(CN3CCOCC3)c3ccccc32)cc1	-2.7	0.7	-4.7	5.6
CCCCn1c(=N)n(CC(O)COc2cccc(C)c2)c2ccccc21 (stereo unspecified)	-22.0	53.9*	30.9*	-26.1
CC1(CCc2ccccc2)NC(=O)N(Cc2cc([N+](=O)[O-])cc3c2OCOC3)C1=O (stereo unspecified)	-11.1	·	3.5	-19.1
NC(=O)c1cc(N)ccc1N1CCCCC1	13.8	·	5.6	6.9
CCOc1ccccc1N=c1oc2cc(O)ccc2cc1C(=O)NCC1CCCO1 (stereo unspecified)	-11.6	25.0*	36.3*	-45.3
Cc1ccc(N/C(N)=N/c2nc3c(c(=O)[nH]2)CCCC3)c(C)c1	5.5	0.2	0.4	-11.1
O=c1[nH]c2ccc(Cl)cc2c(O)c1-c1ccccc1	0.6	17.8*	2.9	12.6
CCCC(=O)N(CCN(Cc1ccccc1)C(=O)CCC)Cc1ccccc1	-12.0	24.7*	55.9*	-14.7
NC(=O)Cn1c(-c2nonc2N)nc2ccccc21	-15.0	·	-2.9	5.1
CN(C1=C(NC(=O)c2ccc(Cl)cc2)C(=O)c2ccccc2C1=O)c1ccccc1	71.5*	-10.4	-20.2	56.5*
SMILES	NPY-Y2 PAM-ag	NPY Y2 blocker	NPY Y1 blocker	NPY1 pot ag
COc1ccc(-c2c3c(=O)n(C)c(=O)n(C)c3cn2-c2cc(OC)ccc2OC)cc1	-24.6	13.3	21.0*	-22.1
N#Cc1nc(-c2ccc(Cl)cc2)oc1NCc1ccco1	11.1	2.2	2.9	11.2
O=C(c1cnccn1)N(Cc1cccs1)C1(C(=O)NC2CCCCC2)CCCCC1	-18.7	20.8*	38.2*	-38.0
CCOc1ccccc1-c1nnc(SCC(=O)NC2CC3CCC2C3)n1CC (stereo unspecified)	-5.6	2.2	-2.2	16.7
CCOC(=O)c1cnc2ccc(OCC)cc2c1NCc1ccccc1OC	-23.7	49.4*	27.3*	-60.4
COc1ccccc1NS(=O)(=O)c1cc([N+](=O)[O-])ccc1N/N=C/c1c[nH]c2ccccc12	34.4*	-5.5	-3.6	38.7*
C=CCc1ccccc1OCC(O)CN1CCN(CCN2C(=O)c3cccc4cccc(c34)C2=O)CC1 (stereo unspecified)	45.3*	3.0	-6.3	53.9*
CCOC(=O)c1c(C)oc2ccc(O)c(CN(C)C)c12	52.6*	5.8	-8.2	60.5*
CCN(CC)S(=O)(=O)c1cc(C(=O)OCC(=O)c2ccc3c(c2)NC(=O)CO3)ccc1F	15.2	1.6	-1.5	7.0
CCC1C(=O)Nc2ccccc2N1C(=O)c1ccc(Cl)nc1 (stereo unspecified)	4.9	·	-3.4	23.2
CN(C)CCCCOc1ccccc1-c1ccccc1	-4.2	3.9	18.9	-29.9
COc1ccc(O[C@H]2C=C[C@@H](c3ccccc3)O[C@@H]2COC(=O)CC/C(C)=N/OC[C@@H](O)COCc2ccco2)cc1	-3.0	11.6	7.0	-20.8
CCOC(=O)c1sc(NC(=O)CSc2nnc(C)s2)c(C(=O)OCC)c1C	-0.6	2.0	2.9	1.0
CC1CN(CC(O)COc2ccccc2C(C)(C)C)CC(C)O1 (stereo unspecified)	83.8*	1.4	-14.5	100.4*
NC(=O)NC(=O)COC(=O)CNS(=O)(=O)c1ccc(F)c(F)c1F	2.8	·	·	-0.1
O=C(c1cccs1)N(Cc1nc2sc3c(c2c(=O)[nH]1)CCCC3)C1CCCC1	-3.2	3.3	11.6	-9.0
CC1=C(C)CS(=O)N(S(=O)(=O)c2ccccc2)C1 (stereo unspecified)	-1.9	-1.1	-4.6	-12.7
Cc1cccc(N2CCN(CC(O)COc3ccccc3Cl)CC2)c1 (stereo unspecified)	-21.1	·	·	35.1
CCOC(=O)CSc1nnc2c(n1)C1(C)CCC2C1(C)C (stereo unspecified)	-2.6	2.6	-3.1	2.5
CCc1nc(N2CCN(Cc3ccc4c(c3)OCO4)CC2)c2oc3ccccc3c2n1	-44.9	20.8*	26.3*	-103.3
Cc1cc(O)c(C(C)C)cc1C1(c2cc(C(C)C)c(O)cc2C)OC(=O)c2ccccc21	70.1*	·	·	76.3*
CC1CCN(C(=S)c2cn(Cc3ccccc3F)c3ccccc23)CC1	-16.6	28.8*	45.1*	-6.7
Cc1cc(C)cc(NC(=S)NCCN(C2CCCCC2)C2CCCC2)c1	-21.4	·	21.1*	-13.6
COc1ccc2sc(N(CCN(C)C)C(=O)/C=C/c3cccs3)nc2c1	41.3*	·	8.5	41.6*
O=C1c2cccc3c(N4CCCCC4)ccc(c23)C(=O)N1c1ccccn1	-8.5	3.6	-2.1	5.6
SMILES	NPY-Y2 PAM-ag	NPY Y2 blocker	NPY Y1 blocker	NPY1 pot ag
CCOC(=O)c1c(NC(=O)CSc2nc3ccccc3s2)sc(C(C)=O)c1C	-32.3	22.3*	39.0*	-33.2
COc1ccc(-c2nnc(SCCC(=O)O)n2-c2ccccc2)cc1OC	4.7	3.1	-0.3	-19.9
Cc1ccc(-c2nc3ncccc3o2)cc1NC(=O)c1cc2ccccc2o1	20.1	19.7*	22.2*	10.2
CC[n+]1c(/C=C2\C=C(C)CC(C)(C)C2)sc2ccccc21	-8.7	19.9*	21.8*	-13.4
CCOC(=O)Cc1csc(SCC(=O)Nc2cccc(Cl)c2)n1	-4.7	4.9	1.7	-7.8
CCN(CC)C(=O)C(C)N(C#N)c1nc(C)cc(C)n1 (stereo unspecified)	104.8*	-0.4	-11.6	114.1*
c1ccc(N2CCN(c3nc4ccccc4[nH]3)CC2)nc1	5.1	·	-0.4	8.2
CCOC(=O)c1sc(NC(=O)CC)nc1C	2.8	·	-1.1	-11.5

Assay outcomes (PubChem)
